Experimental findings from ChEMBL document CHEMBL1138428, “5-Heteroatom substituted pyrazoles as canine COX-2 inhibitors. Part III: molecular modeling studies on binding contribution of 1-(5-methylsulfonyl)pyrid-2-yl and 4-nitrile” (Bioorg Med Chem Lett, 2007) are described below.

The term IC50 denotes the point on the concentration scale where inhibition reaches its midpoint. A lower IC50 goes with higher potency. Usually inhibition stands for how much of the control response was suppressed. One may read the solubility as the concentration that dissolves in the medium under given conditions. High values mean a readily soluble substance, low ones a poorly soluble substance.

Some results are limits rather than exact numbers.

Data set [1] can be described thus: Inhibition of COX1 in canine whole blood. It is filed as tissue-based. The settings on record: Canis lupus familiaris. The method in brief:
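Canine whole blood without heparin (0.5 mL) added directly to drug, then incubated 1 h at 37 °C. COX-1 activity read as platelet thromboxane B2 by enzyme immunoassay, with no-drug samples as maximum-TXB2 controls. Run in duplicate or triplicate.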

Data set [2] in a line: Inhibition of COX2 in canine whole blood. It is filed as tissue-based. The settings on record: Canis lupus familiaris. In outline:
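Heparinized canine whole blood (0.5 mL) added to drug plus LPS to stimulate PGE2, then incubated overnight at 37 °C. Controls were LPS without drug (maximum) and vehicle only (background). EDTA added to 0.3% final, samples centrifuged, and plasma stored at −20 °C. PGE2 measured by EIA. Run in duplicate or triplicate.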

Data set [3] is filed under the species Canis lupus familiaris. Kind of data set: Inhibition of COX2 in canine whole blood at 0.5 uM. In kind it is tissue-based.
Data set [4] is filed under the species Canis lupus familiaris. Kind of data set: Selectivity for COX2 over COX1 in canine whole blood. It is filed as tissue-based.
Data set [5] can be described thus: Aqueous solubility of the compound. In kind it is physicochemical.

For the molecule `CC(C)(C)CNc1c(C#N)c(C(F)(F)F)nn1-c1ccc(S(C)(=O)=O)cn1`, the IC50 came to 17.4 µM in data set [1] and 0.2 µM in data set [2]. The same molecule displayed an inhibition in data set [3] of 84%. Besides, the Ratio IC50 in data set [4] is 87. This molecule also yielded a solubility in data set [5] below 25 µg/mL.
